# Test results published in ChEMBL document CHEMBL1145781, “Synthesis and structure-activity relationships of 5-amino-6-fluoro-1-[(1R,2S)-2-fluorocyclopropan-1-yl]-8-methylquinolonecarboxylic acid antibacterials having fluorinated 7-[(3R)-3-(1-aminocyclopropan-1-yl)pyrrolidin-1-yl] substituents” (J Med Chem, 2003).
# Columns and labels:
# [1] = Toxicity was determined as presence of micronucleated reticulocytes (MNRET) in blood at 24 and 48 h after 150 mg/kg dose administered intravenously to 5-week old male mice; negative.; type: organism-based; parameters: dose 150 mg/kg, route intravenous; conditions: mouse, in vivo, iv
# [2] = Total concentration in serum was determined after 6 hr of intravenous administration to rats (n=4) at dose of 20 mg/kg; type: ADME, organism-based; parameters: time < 6 hr, dose 20 mg/kg, route intravenous; conditions: rat
# Enterococcus faecalis = test: Antibacterial activity was determined against Enterococcus faecalis ATCC 19433 strain after incubation at 37 degrees C for 18 h; type: functional; conditions: ATCC 19433, 18 h
# [3] = Total concentration in lung was determined after 6 hr of intravenous administration to rats (n=4) at dose of 20 mg/kg; type: ADME, organism-based; parameters: time < 6 hr, dose 20 mg/kg, route intravenous; conditions: rat
# [4] = Ratio of total concentration in lung to that of serum after 6 hr of intravenous administration to rats (n=4) at dose of 20 mg/kg; type: ADME, organism-based; parameters: dose 20 mg/kg, route intravenous; conditions: rat
# Staphylococcus aureus [5] = test: Antibacterial activity was determined against Staphylococcus aureus FDA 209-P strain after incubation at 37 degrees C for 18 h; type: functional
# [6] = Half life in lung was determined after intravenous administration to rats (n=4) at dose of 20 mg/kg; type: ADME, organism-based; parameters: dose 20 mg/kg, route intravenous; conditions: rat
# Staphylococcus aureus [7] = test: Antibacterial activity was determined against clinically isolated Levofloxacin-methicillin resistant Staphylococcus aureus (LVFX-r MRSA) strains (74 strains); type: functional
# Streptococcus mitis = test: Antibacterial activity was determined against Streptococcus mitis IID685 strain after incubation at 37 degrees C for 18 h; type: functional
# [8] = Serum concentration was determined after 5 min. of intravenous administration to rats (n=4) at dose of 20 mg/kg; type: ADME, organism-based; parameters: dose 20 mg/kg, route intravenous; conditions: rat
# [9] = Total concentration in kidney was determined after 6 hr of intravenous administration to rats (n=4) at dose of 20 mg/kg; type: ADME, organism-based; parameters: time < 6 hr, dose 20 mg/kg, route intravenous; conditions: rat
# [10] = Mortality was determined after 150 mg/kg dose administered intravenously to 5-week old male mice at a speed of 0.2 mL/min counted on day 7 for total 5 mice; type: ADME, organism-based; parameters: dose 150 mg/kg, route intravenous; conditions: mouse, in vivo, iv
# Procedure, shortened: (§1)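 Male Slc:ddY mice, 5 weeks old. Compound dissolved in 0.1 N NaOH in saline at varied concentrations and given as a single IV injection at 0.2 mL/min, total volume 10 mL/kg body weight. Deaths counted on day 7 and reported as dead/tested.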
# [11] = Ratio of total concentration in kidney to that of serum after 6 hr of intravenous administration to rats (n=4) at dose of 20 mg/kg; type: ADME, organism-based; parameters: dose 20 mg/kg, route intravenous; conditions: rat
# Rattus norvegicus = test: Ratio of total concentration in serum to that of serum after 6 hr of intravenous administration to rats (n=4) at dose of 20 mg/kg; type: ADME, organism-based; parameters: dose 20 mg/kg, route intravenous; conditions: in vivo
# [12] = Half life in kidney was determined after intravenous administration to rats (n=4) at dose of 20 mg/kg; type: ADME, organism-based; parameters: dose 20 mg/kg, route intravenous; conditions: rat
# [13] = Half life in liver was determined after intravenous administration to rats (n=4) at dose of 20 mg/kg; type: ADME, organism-based; parameters: dose 20 mg/kg, route intravenous; conditions: rat
# Streptococcus pneumoniae [14] = test: Antibacterial activity was determined against Streptococcus pneumoniae J-24 strain after incubation at 37 degrees C for 18 h; type: functional
# [15] = Liver concentration was determined after 5 min. of intravenous administration to rats (n=4) at dose of 20 mg/kg; type: ADME, organism-based; parameters: dose 20 mg/kg, route intravenous; conditions: rat
# [16] = Ratio of total concentration in liver to that of serum after 6 hr of intravenous administration to rats (n=4) at dose of 20 mg/kg; type: ADME, organism-based; parameters: dose 20 mg/kg, route intravenous; conditions: rat
# [17] = Half life in serum was determined after intravenous administration to rats (n=4) at dose of 20 mg/kg; type: ADME, organism-based; parameters: dose 20 mg/kg, route intravenous; conditions: rat
# [18] = test system: Staphylococcus epidermidis; test: Antibacterial activity was determined against Staphylococcus epidermis 56500 strain after incubation at 37 degrees C for 18 h; type: functional
# [19] = Solubility was determined in water; type: physicochemical
# Streptococcus pyogenes = test: Antibacterial activity was determined against Streptococcus pyogenes G-36 strain after incubation at 37 degrees C for 18 h; type: functional
# Escherichia coli = test: Antibacterial activity was determined against Escherichia coli NIHJ strain after incubation at 37 degrees C for 18 h; type: functional
# [20] = Kidney concentration was determined after 5 min. of intravenous administration to rats (n=4) at dose of 20 mg/kg; type: ADME, organism-based; parameters: dose 20 mg/kg, route intravenous; conditions: rat
# [21] = Lung concentration was determined after 5 min. of intravenous administration to rats (n=4) at dose of 20 mg/kg; type: ADME, organism-based; parameters: dose 20 mg/kg, route intravenous; conditions: rat
# Streptococcus pneumoniae [22] = test: Antibacterial activity was determined against clinically isolated penicillin resistant Streptococcus pneumoniae (PRSP) strains (50 strains); type: functional
# Enterococcus sp. [23] = test: Antibacterial activity was determined against clinically isolated vancomycin-B resistant enterococci (VRE) strains (10 strains); type: functional
# [24] = Total concentration in liver was determined after 6 hr of intravenous administration to rats (n=4) at dose of 20 mg/kg; type: ADME, organism-based; parameters: time < 6 hr, dose 20 mg/kg, route intravenous; conditions: rat
# Pseudomonas aeruginosa = test: Antibacterial activity was determined against Pseudomonas aeruginosa PAO1 strain after incubation at 37 degrees C for 18 h; type: functional
# Klebsiella pneumoniae = test: Antibacterial activity was determined against Klebsiella pneumoniae type II strain after incubation at 37 degrees C for 18 h; type: functional
# Enterococcus sp. [25] = test: Antibacterial activity was determined against clinically isolated vancomycin-A resistant enterococci (VRE) strains (33 strains); type: functional
# [26] = Mortality was determined after 50 mg/kg dose administered intravenously to 5-week old male mice at a speed of 0.2 mL/min counted on day 7 for total 5 mice; type: ADME, organism-based; parameters: dose 50 mg/kg, route intravenous; conditions: mouse, in vivo, iv; procedure, shortened: as §1
# [27] = Mortality was determined after 100 mg/kg dose administered intravenously to 5-week old male mice at a speed of 0.2 mL/min counted on day 7 for total 2 mice; type: ADME, organism-based; parameters: dose 100 mg/kg, route intravenous; conditions: mouse, in vivo, iv; procedure, shortened: as §1
# [28] = Mortality was determined after 150 mg/kg dose administered intravenously to 5-week old male mice at a speed of 0.2 mL/min counted on day 7 for total 2 mice; type: ADME, organism-based; parameters: dose 150 mg/kg, route intravenous; conditions: mouse, in vivo, iv; procedure, shortened: as §1
# [29] = Toxicity was determined as presence of micronucleated reticulocytes (MNRET) in blood at 24 and 48 hr after 50 mg/kg dose administered intravenously to 5-week old male mice.; conditions: mouse, in vivo, iv
smiles,measurement,setting,value
Cc1c(N2C[C@@H](F)[C@@H](C3(N)CC3)C2)c(F)c(N)c2c(=O)c(C(=O)O)cn([C@@H]3C[C@@H]3F)c12 [DQ-113],Toxicity,[1],Non-toxic
same,AUC at 6 h,[2],9300 ng·h/mL
same,MIC,Enterococcus faecalis,0.025 µg/mL
same,AUC at 6 h,[3],37900 ng·h/mL
same,Kp at 6 h,[4],4.1
same,MIC,Staphylococcus aureus [5],≤ 0.003 µg/mL
same,half-life,[6],0.9 h
same,MIC50,Staphylococcus aureus [7],0.12 µg/mL
same,MIC90,Staphylococcus aureus [7],0.5 µg/mL
same,MIC,Streptococcus mitis,≤ 0.003 µg/mL
same,concentration at 5 min,[8],11100 ng/mL
same,AUC at 6 h,[9],34800 ng·h/mL
same,Dead,[10],0
same,Kp at 6 h,[11],3.7
same,Ratio,Rattus norvegicus,1
same,half-life,[12],1.3 h
same,half-life,[13],1.3 h
same,MIC,Streptococcus pneumoniae [14],≤ 0.003 µg/mL
same,concentration at 5 min,[15],46200 ng/mL
same,Kp at 6 h,[16],3.9
same,half-life,[17],1.1 h
same,MIC,[18],≤ 0.003 µg/mL
same,solubility,[19],291 µg/mL
same,MIC,Streptococcus pyogenes,≤ 0.003 µg/mL
same,MIC,Escherichia coli,≤ 0.003 µg/mL
same,concentration at 5 min,[20],33700 ng/mL
same,concentration at 5 min,[21],22000 ng/mL
same,MIC50,Streptococcus pneumoniae [22],≤ 0.008 µg/mL
same,MIC90,Streptococcus pneumoniae [22],0.015 µg/mL
same,MIC50,Enterococcus sp. [23],0.25 µg/mL
same,MIC90,Enterococcus sp. [23],0.25 µg/mL
same,AUC at 6 h,[24],36000 ng·h/mL
same,MIC,Pseudomonas aeruginosa,0.39 µg/mL
same,MIC,Klebsiella pneumoniae,0.013 µg/mL
same,MIC50,Enterococcus sp. [25],0.25 µg/mL
same,MIC90,Enterococcus sp. [25],2 µg/mL
Cc1c(N2CC[C@@H]([C@H](C)N)C2)c(F)c(N)c2c(=O)c(C(=O)O)cn([C@@H]3C[C@@H]3F)c12,MIC,Enterococcus faecalis,0.025 µg/mL
same,Dead,[26],1
same,MIC,Staphylococcus aureus [5],≤ 0.003 µg/mL
same,MIC,Streptococcus mitis,≤ 0.003 µg/mL
same,MIC,Streptococcus pneumoniae [14],≤ 0.003 µg/mL
same,MIC,[18],≤ 0.003 µg/mL
same,solubility,[19],95 µg/mL
same,MIC,Streptococcus pyogenes,≤ 0.003 µg/mL
same,Dead,[27],2
same,Dead,[28],2
same,MIC,Escherichia coli,≤ 0.003 µg/mL
same,Toxicity,[29],Toxic
same,MIC,Pseudomonas aeruginosa,0.05 µg/mL
same,MIC,Klebsiella pneumoniae,0.025 µg/mL
